Reference: article PMC2922024 (Neuroscience letters, 2010)
Positions of bridges follow the written chain, without caps; N, C: chain ends. Residues, ends and D or L forms follow the SMILES beside them.

B1: nerve growth factor (protein, UniProt P01139 122-241, looked up)
Beta-nerve growth factor: SSTHPVFHMGEFSVCDSVSVWVGDKTTATDIKGKEVTVLAEVNINNSVFRQYFFETKCRASNPVESGCRGIDSKHWNSYCTTTHTFVKALTTDEKQAAWRFIRIDTACVCVLSRKATRRG
modifications: Beta-nerve growth factor

Columns and labels:
[1] = Free GsMTx4 in media with or without serum; format: in vitro ADME
PC12 cells = experiment: Neurite outgrowth from PC12 cells; format: cell-based, rat; conditions: NGF 50 ng/ml alone, 48 h
Summary of the method: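 Rat PC12 cells were grown in high-glucose DMEM with 10% FBS, penicillin/streptomycin and 10 mM Hepes at 37 °C in 5% CO2. They were seeded at 4 × 10^4 per well, adhered overnight, then left untreated or given NGF (50 ng/ml final) for 48 h. Phase-contrast images were scored blinded: three random fields per well, at least 4 wells, fields of more than 10 cells, at least 250 cells per experiment. The percentage was calculated per image, and the longest neurite per bearing cell was averaged. Groups were compared by one-way ANOVA with Tukey–Kramer.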

| Molecule | free concentration ([1]; culture media with 10% serum, mean (total) concentration 100 μM GsMTx4) | free drug concentration in media as share of the total ([1]; media with 10% serum) | length of the longest neurite per NBC (PC12 cells; untreated approximately 10 μm) | percentage of neurite bearing cells (PC12 cells; untreated ~1%) |
| --- | --- | --- | --- | --- |
| CC(C)C[C@@H]1NC(=O)[C@@H](NC(=O)CN)CSSC[C@@H]2NC(=O)[C@@H]3CSSC[C@@H](C(=O)N[C@@H](CC(N)=O)C(=O)N[C@@H](Cc4ccccc4)C(=O)N[C@@H](CO)C(=O)N[C@@H](Cc4ccccc4)C(N)=O)NC(=O)[C@H](CC(C)C)NC(=O)[C@H](CCCCN)NC(=O)[C@H](Cc4ccccc4)NC(=O)[C@H](CC(C)C)NC(=O)[C@H](CCCCN)NC(=O)[C@H](CO)NC(=O)[C@H](CSSC[C@H](NC(=O)[C@H](CCCCN)NC(=O)[C@H](Cc4c[nH]c5ccccc45)NC(=O)[C@H](Cc4c[nH]c5ccccc45)NC(=O)[C@H](Cc4ccccc4)NC(=O)[C@H](CCC(=O)O)NC1=O)C(=O)N[C@@H](CC(N)=O)C(=O)N1CCC[C@H]1C(=O)N[C@@H](CC(N)=O)C(=O)N[C@@H](CC(=O)O)C(=O)N[C@@H](CC(=O)O)C(=O)N[C@@H](CCCCN)C(=O)N3)NC(=O)[C@H](CCCCN)NC(=O)[C@H](CC(C)C)NC(=O)[C@H](CCCCN)NC(=O)[C@@H]1CCCN1C(=O)[C@H](CCCNC(=N)N)NC2=O [GsMTx4] (H-GCLEFWWKCNPNDDKCCRPKLKCSKLFKLCNFSF-NH2; disulfide 2-17, 9-23, 16-30) | ~ 5 μM | about 5% | – | – |
| B1 | – | – | ~ 20 μm | ~ 20% |
